Shown are actives, neighbours in structure and some others; about 3.4% of the full set was active somewhere.
DTT redox prof: compounds producing H2O2 with reducing agent – biochemical, NIH compound library profiling, artefact control for MLSCN library redox annotation, primary screen; DTT-dependent redox cycling H2O2, phenol red/HRP absorbance; 100% = 100 µM peroxide control, 0% = buffer; activation, % at 10 µM; 0.03% of 200,000 active; AID 878, 2007;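 active = activation of at least 50% relative to the plate's high and low controls in the primary single-dose screen; inactive = activation below 50%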;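 note: compound incubated with DTT at 0.8 mM final as the reducing agent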
ROMK mod: ROMK potassium channel modulators, primary screen, cell-based, thallium flux, MLSMR library; Tet-inducible ROMK, thallium flux fluorescence; actives lie on both sides; B-score at 10 µM; 2% of 130,000 active; ATP-sensitive inward rectifier potassium channel 1 (Homo sapiens), P48048;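 active = signal ratio slope over the read window, or its plate-corrected B-score, at least 3 SD from the plate mean, either direction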;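 note: B-score of the F/F0 ratio slope over 7 to 12 s after thallium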
Target sequence (P48048 whole entry, looked up): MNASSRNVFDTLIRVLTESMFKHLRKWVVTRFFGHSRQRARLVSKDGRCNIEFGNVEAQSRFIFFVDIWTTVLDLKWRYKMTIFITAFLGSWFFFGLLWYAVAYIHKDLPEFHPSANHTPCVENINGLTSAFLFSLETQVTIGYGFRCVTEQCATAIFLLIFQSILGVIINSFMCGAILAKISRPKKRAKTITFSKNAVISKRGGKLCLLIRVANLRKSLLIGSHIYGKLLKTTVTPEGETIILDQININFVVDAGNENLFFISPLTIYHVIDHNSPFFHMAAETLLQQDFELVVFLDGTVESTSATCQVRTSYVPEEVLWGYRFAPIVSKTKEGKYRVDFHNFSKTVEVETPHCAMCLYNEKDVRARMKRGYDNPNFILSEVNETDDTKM
p97 ATPase inh: inhibitors of human p97 ATPase, primary screen, biochemical | Transitional endoplasmic reticulum ATPase (Homo sapiens), P55072 | inhibition, % at 8 µM | recombinant p97 ATPase, Kinase-Glo ATP luminescence, 3 h | 0.42% of 220,000 active | AID 1481, 2009; in the data active = inhibition above about 15%;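 note: 0% = DMSO vehicle and 100% = wells lacking enzyme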
Cl transport mod: KCC2 cotransporter modulators, thallium flux, primary screen, cell-based, HEK293 KCC2, FluoZin-2 fluorescence, MLSMR; 2.2% of 190,000 active; AID 1456, 2008; B-score of Tl+ flux slope (higher = more flux/activation; lower = inhibition) at 10 µM; Solute carrier family 12 member 5 (Homo sapiens), Q9H2X9; KCC2 cells, thallium flux FluoZin-2 fluorescence;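 active = thallium flux slope and its plate-corrected score both differing from the plate sample mean at a set confidence after two filtering rounds, in either direction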;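 note: slope of fluorescence scaled to starting intensity during 10 to 20 s after thallium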
PKD1 kinase inh: inhibitors of human PKD1 kinase, biochemical, fluorescence polarization; Serine/threonine-protein kinase D1 (Homo sapiens), Q15139; AID 797, 2007; 0.056% of 200,000 active; inhibition, % (concentration not given with the values); PKD1 kinase fluorescence polarization assay; in the data active = inhibition above about 50%
Mdm2 ligase inh: MDM2-luciferase reporter signal enhancers, primary screen, MDM2 E3 ligase inhibitor project, cell-based, luminescence, 1536-well; E3 ubiquitin-protein ligase Mdm2 (Homo sapiens), Q00987; cell-based MDM2 ubiquitination luciferase reporter, 2 h; 0 = plate control, 100 = twice control, blank-subtracted; signal enhancement, % at 5 µM; 0.11% of 210,000 active; AID 1230, 2008;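 active = signal enhancement of 30% or more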;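 note: luminescence tracks abundance of the self-degrading MDM2-luciferase fusion protein; higher signal means inhibition of MDM2 E3 ligase activity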
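Material: stable MDM2–luciferase fusion reporter cells / Quantity: 2000 cells/well / Dosing: single 5 µM compound dose, 0.2% final DMSO / Buffer or medium: DMEM / Schedule: 4 h cell settling then 2 h compound exposure, 37 °C / Detection: luminescence with SteadyLite reagent, 15 min at room temperature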
KCC2 sec1: KCC2 modulators in sodium-free buffer, confirmation, cell-based, HEK293 KCC2, thallium flux, secondary assay; shares compounds with Cl transport mod; FluoZin2 fluorescence; hits give high values; normalised thallium flux (F/F0 slope) at 10 µM; 15% of 3,700 active;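 active = thallium flux slope above the same plate's solvent-only control mean plus 3 SD; inconclusive = the two replicate wells disagree; inactive = no significant difference from solvent-only control wells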
KCC2 bumet counter: thallium flux persisting under bumetanide in KCC2 cells, confirmation, counter-screen for KCC2 modulator project, cell-based, HEK293 KCC2, FluoZin2, secondary assay 3. 49% of 3,700 active. shares compounds with Cl transport mod. normalized thallium flux at 10 µM. AID 1714, 2009. HEK293-KCC2 + bumetanide/ouabain; hits give high values;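 active = thallium entry rate above the same plate's blocked-transporter control wells by more than 3 SD; inconclusive = the two repeat wells disagree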;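 note: raw slope of fluorescence over initial fluorescence between 10 and 20 s after thallium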
KCC2 secondary2: KCC2 modulators without ouabain present, confirmation, cell-based, HEK293 KCC2, thallium flux, FluoZin2, secondary assay 2; thallium flux FluoZin2 fluorescence; actives lie on both sides; F/F0 rise rate, 10–20 s post-thallium; shares compounds with Cl transport mod; normalized thallium flux at 10 µM; 23% of 3,700 active;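 active = thallium flux slope more than 3 SD above or below the plate's solvent-only control mean, mostly below; inconclusive = the two repeat wells disagreed; inactive = no significant shift from solvent-only controls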;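 note: raw slope with 0.1% DMSO as baseline and bumetanide as block control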
HEK counter1: thallium flux modulation in parental HEK cells, confirmation, counter-screen for KCC2 modulator project, cell-based, counterscreen 1; thallium flux rate (normalised fluorescence) at 10 µM; 46% of 3,700 active; HEK293 parental cells, thallium flux FluoZin2, ouabain; baseline-ratio fluorescence slope, 10–20 s after thallium; shares compounds with Cl transport mod;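 active = thallium flux rate significantly above the same plate's solvent-only control wells, beyond their mean plus 3 SD; inconclusive = the two replicate wells gave conflicting results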
KCC2 ouabain: KCC2 inhibitors and activators, ouabain retest, confirmation, HEK-KCC2 cells; 48% of 3,700 active; raw Tl+ flux slope (below DMSO = inhibition, above = activation) at 10 µM; shares compounds with Cl transport mod; AID 1717, 2009; HEK293-KCC2, thallium flux FluoZin2 fluorescence; bidirectional: low = inhibitor, high = activator;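 active = thallium flux slope beyond 3 SD from same-plate DMSO control mean in most replicates, usually higher, sometimes lower; inconclusive = repeat tests gave conflicting results; inactive = no significant difference from controls in most replicates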;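 note: slope of initial-normalized fluorescence between seconds 10 and 20 after thallium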
HEK293 Tl flux2: native HEK Tl+ uptake effects, second counter-screen – HEK cells, counterscreen 2, counter-screen for KCC2 modulator project, confirmation; 33% of 3,700 active; AID 1718, 2009; HEK293 parental, thallium flux FluoZin-2 fluorescence slope; thallium flux slope at 10 µM; shares compounds with Cl transport mod;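 active = thallium flux slope above the same plate's solvent-control mean plus 3 SD in both duplicate wells; inconclusive = duplicate wells that disagreed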;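 note: run without ouabain in cells lacking the KCC2 cotransporter; slope of fluorescence scaled to its starting value between 10 and 20 s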
Starred values were filed as active, the others as inactive; ? = inconclusive; . = no result shown.

SMILES	DTT redox prof	ROMK mod	p97 ATPase inh	Cl transport mod	PKD1 kinase inh	Mdm2 ligase inh	KCC2 sec1	KCC2 bumet counter	KCC2 secondary2	HEK counter1	KCC2 ouabain	HEK293 Tl flux2
O=C(CN1CCN(S(=O)(=O)c2ccccc2)CC1)Nc1ccc2c(c1)CCC2	0	-0.28	5	6.2*	-3	-12	0.0065	0.0048	?	0.0076	0.017	0.011
O=C(/C=C/c1ccc(Br)cc1)NC(=S)N1CCOCC1	0	-0.42	3	8.7*	1	-7	0.008	0.024*	0.037	0.017*	0.031*	0.019*
COc1ccc2nc(/N=C\N(C)C)sc2c1	0	0.44	-1	.	-20	-6	.	.	.	.	.	.
CCOc1ccccc1NC(=O)COn1nnc2ccccc21	0	.	2	.	-9	-23	.	.	.	.	.	.
CC(=O)Nc1ccc(NC(=S)NC(=O)c2cc3ccccc3o2)cc1	.	.	0	0.1	-7	-7	.	.	.	.	.	.
CN(CC(=O)NCCc1ccccc1)S(=O)(=O)c1cccc2nsnc12	0	0.87	2	-0.7	7	-9	.	.	.	.	.	.
Cc1cccc(C(=O)Nc2nnc(-c3ccco3)o2)c1	1	.	4	4.7	-10	-4	.	.	.	.	.	.
COc1ccccc1C(=O)NNC(=O)C(=O)NCc1ccccc1	0	1.1	4	23*	0	-15	0.025*	0.046*	0.037	0.028*	0.048*	0.014*
O=C(N/N=C/c1cn(-c2cccs2)nc1-c1ccccc1)c1ccccc1Cl	0	-0.56	4	-0.85	4	1	.	.	.	.	.	.
O=C(NC(=S)N1CCN(C2CCCCC2)CC1)c1ccccc1	0	0.044	3	35*	0	-1	0.033*	0.053*	0.047*	0.03*	0.038*	0.035*
FC(F)(F)c1cccc(NC(=S)NNC(=S)Nc2ccc(Cl)cc2)c1	.	0.66	6	-2.2	.	-13	.	.	.	.	.	.
COc1ccc(CN2CN=C(Nc3nc4ccccc4s3)NC2)cc1	0	.	-1	-5.4*	-9	10	0.0057	0.0047	0.029	0.0074	0.019	0.011
COC(=O)CC1C(=O)NCCN1C(=O)CSc1nc2ccccc2c(=O)n1CC(C)C (centres undefined)	-2	1.4	0	22*	-6	-14	0.0067	0.035*	0.04*	0.032*	0.038*	0.026*
